In ChEMBL document CHEMBL4387713, “Galloyl Carbohydrates with Antiangiogenic Activity Mediated by Capillary Morphogenesis Gene 2 (CMG2) Protein Binding” (J Med Chem, 2019) one finds IC50, inhibition in vivo and Activity data, which are given here for 15 compounds.

The target in data set [1] is Anthrax toxin receptor 2 (Homo sapiens, UniProt P58335, C178A/R40C). As to the kind of experiment: Inhibition of AF488-labelled PA binding to AF546- labelled GST-tagged CMG2 R40C/C178A double mutant (unknown origin) expressed in Escherichia coli BL21 DE3 measured after 4 hrs by FRET assay.
Sequence of Anthrax toxin receptor 2 (P58335 whole entry, looked up, stated change not applied): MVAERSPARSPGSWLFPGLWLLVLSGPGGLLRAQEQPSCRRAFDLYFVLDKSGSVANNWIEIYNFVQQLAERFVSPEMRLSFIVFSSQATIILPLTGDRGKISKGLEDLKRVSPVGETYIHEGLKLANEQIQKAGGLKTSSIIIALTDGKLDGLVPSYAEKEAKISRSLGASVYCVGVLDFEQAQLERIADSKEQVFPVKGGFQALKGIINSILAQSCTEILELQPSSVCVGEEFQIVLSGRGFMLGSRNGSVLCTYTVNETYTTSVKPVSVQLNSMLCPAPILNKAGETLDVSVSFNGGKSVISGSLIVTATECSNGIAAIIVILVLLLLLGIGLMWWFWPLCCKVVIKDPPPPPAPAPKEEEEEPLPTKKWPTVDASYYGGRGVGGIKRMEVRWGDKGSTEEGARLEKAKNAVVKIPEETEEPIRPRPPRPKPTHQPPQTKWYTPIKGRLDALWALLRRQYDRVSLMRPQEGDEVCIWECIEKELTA
For data set [2], the system named is EA.hy 926. Description: Antimigratory activity in human EAhy926 cells measured at 10 mins interval for 12 hrs by time-lapse transmitted light microscopy.
Data set [3] deals with Mus musculus. Description: Inhibition of basic fibroblast growth factor-induced corneal angiogenesis in C57BL/6J mouse assessed as decrease in vessel area at 10 mg/kg administered intraperitoneally measured on 6th postoperative day relative to control. Particulars: ip. It is filed as functional. An outline of the steps:
(§1)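 C57BL/6J mice given 80 ng bFGF slow-release pellets in the cornea about 1.0 mm from the temporal limbus. Compound diluted 5:1 in saline, 10 mg/kg/day ip. Vehicle is DMSO/NMP/Tween/Cremophor in saline. Vessel area compared with vehicle by t-test (vehicle n = 9, treated n = 10). Body weight followed against vehicle-treated mice.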

Data set [4] is described as follows: Toxicity in C57BL/6J mouse assessed as body weight loss at 10 mg/kg, ip. It is filed as organism-based. The following applies: in vivo. An outline of the steps: as §1

Consider `O=C(OC[C@H]1OC(OC(=O)c2ccc(O)c(O)c2O)[C@H](OC(=O)c2ccc(O)c(O)c2O)[C@@H](OC(=O)c2ccc(O)c(O)c2O)[C@@H]1OC(=O)c1ccc(O)c(O)c1O)c1ccc(O)c(O)c1O` (stereo partly drawn), for which the IC50 (usually the concentration that inhibits the measured activity by half) in data set [1] stood at 3420 nM.
`O=C(O[C@@H]1OC[C@@H](OC(=O)c2cc(O)c(O)c(O)c2)[C@@H](OC(=O)c2cc(O)c(O)c(O)c2)[C@H]1OC(=O)c1cc(O)c(O)c(O)c1)c1cc(O)c(O)c(O)c1` gave an IC50 in data set [1] of more than 10000 nM.
On the same count and under the same terms, for `O=C(OC[C@H]1OC(O)[C@H](OC(=O)c2cc(O)c(O)c(O)c2)[C@@H](OC(=O)c2cc(O)c(O)c(O)c2)[C@H]1OC(=O)c1cc(O)c(O)c(O)c1)c1cc(O)c(O)c(O)c1` (stereo partly drawn) the value was 167 nM.
In data set [1], `O=C(OC[C@H]1O[C@H](OC(=O)c2cc(O)c(O)c(O)c2)[C@@H](OC(=O)c2cc(O)c(O)c(O)c2)[C@@H](OC(=O)c2cc(O)c(O)c(O)c2)[C@@H]1OC(=O)c1cc(O)c(O)c(O)c1)c1cc(O)c(O)c(O)c1` yielded an IC50 of 100 nM.
Still for that read-out and setting: for `O=C(OC[C@H]1O[C@H](OC(=O)c2ccc(O)c(O)c2O)[C@@H](OC(=O)c2ccc(O)c(O)c2O)[C@@H](OC(=O)c2ccc(O)c(O)c2O)[C@@H]1OC(=O)c1ccc(O)c(O)c1O)c1ccc(O)c(O)c1O` the value was more than 10000 nM; for `O=C(OC[C@H]1O[C@@H](OC(=O)c2ccc(O)c(O)c2O)[C@@H](OC(=O)c2ccc(O)c(O)c2O)[C@@H](OC(=O)c2ccc(O)c(O)c2O)[C@@H]1OC(=O)c1ccc(O)c(O)c1O)c1ccc(O)c(O)c1O`, 132 nM.
Still for that read-out and setting: the value for `O=C(OC[C@H]1O[C@H](O[C@H]2O[C@H](COC(=O)c3cc(O)c(O)c(O)c3)[C@@H](OC(=O)c3cc(O)c(O)c(O)c3)[C@H](OC(=O)c3cc(O)c(O)c(O)c3)[C@H]2OC(=O)c2cc(O)c(O)c(O)c2)[C@@H](OC(=O)c2cc(O)c(O)c(O)c2)[C@@H](OC(=O)c2cc(O)c(O)c(O)c2)[C@@H]1OC(=O)c1cc(O)c(O)c(O)c1)c1cc(O)c(O)c(O)c1` was more than 10000 nM; that for `O=C(OCC(OC(=O)c1ccc(O)c(O)c1O)[C@@H]1O[C@H](OC(=O)c2ccc(O)c(O)c2O)[C@H](OC(=O)c2ccc(O)c(O)c2O)[C@H]1OC(=O)c1ccc(O)c(O)c1O)c1ccc(O)c(O)c1O` (single isomer, unassigned) was more than 10000 nM; that for `O=C(OC[C@H]1O[C@@H](OC(=O)c2cc(O)c(O)c(O)c2)[C@H](OC(=O)c2cc(O)c(O)c(O)c2)[C@@H](OC(=O)c2cc(O)c(O)c(O)c2)[C@@H]1OC(=O)c1cc(O)c(O)c(O)c1)c1cc(O)c(O)c(O)c1` [PENTAGALLOYL GLUCOSE] was 607 nM.
Still for that read-out and setting: the value for `O=C(O[C@@H]1OC[C@@H](OC(=O)c2ccc(O)c(O)c2O)[C@@H](OC(=O)c2ccc(O)c(O)c2O)[C@H]1OC(=O)c1ccc(O)c(O)c1O)c1ccc(O)c(O)c1O` was more than 10000 nM; that for `O=C(OC[C@H]1O[C@H](O[C@H]2O[C@H](COC(=O)c3ccc(O)c(O)c3O)[C@@H](OC(=O)c3ccc(O)c(O)c3O)[C@H](OC(=O)c3ccc(O)c(O)c3O)[C@H]2OC(=O)c2ccc(O)c(O)c2O)[C@@H](OC(=O)c2ccc(O)c(O)c2O)[C@@H](OC(=O)c2ccc(O)c(O)c2O)[C@@H]1OC(=O)c1ccc(O)c(O)c1O)c1ccc(O)c(O)c1O` was more than 10000 nM.
`O=C(O[C@H]1OC[C@@H](OC(=O)c2ccc(O)c(O)c2O)[C@@H](OC(=O)c2ccc(O)c(O)c2O)[C@H]1OC(=O)c1ccc(O)c(O)c1O)c1ccc(O)c(O)c1O` yielded an IC50 in data set [1] of more than 10000 nM.
As to `O=C(OC[C@H]1O[C@@H](OC(=O)c2cc(O)c(O)c(O)c2)[C@@H](OC(=O)c2cc(O)c(O)c(O)c2)[C@@H](OC(=O)c2cc(O)c(O)c(O)c2)[C@@H]1OC(=O)c1cc(O)c(O)c(O)c1)c1cc(O)c(O)c(O)c1`, the IC50 in data set [1] is 58 nM; in data set [2], 365 to 400 nM. In data set [3], the inhibition in vivo (commonly the drop in the measured response relative to a control, in per cent) at 10 mg/kg came to 20%. Further, the Activity entry in data set [4] is “Non-Toxic”.
`O=C(OC[C@H]1O[C@H](O[C@H]2[C@H](OC(=O)c3ccc(O)c(O)c3O)[C@@H](OC(=O)c3ccc(O)c(O)c3O)[C@H](OC(=O)c3ccc(O)c(O)c3O)O[C@@H]2COC(=O)c2ccc(O)c(O)c2O)[C@H](OC(=O)c2ccc(O)c(O)c2O)[C@@H](OC(=O)c2ccc(O)c(O)c2O)[C@@H]1OC(=O)c1ccc(O)c(O)c1O)c1ccc(O)c(O)c1O` returned an IC50 in data set [1] of 1160 nM.
As for `O=C(OC[C@H]1O[C@H](O[C@H]2[C@H](OC(=O)c3cc(O)c(O)c(O)c3)[C@@H](OC(=O)c3cc(O)c(O)c(O)c3)[C@H](OC(=O)c3cc(O)c(O)c(O)c3)O[C@@H]2COC(=O)c2cc(O)c(O)c(O)c2)[C@H](OC(=O)c2cc(O)c(O)c(O)c2)[C@@H](OC(=O)c2cc(O)c(O)c(O)c2)[C@@H]1OC(=O)c1cc(O)c(O)c(O)c1)c1cc(O)c(O)c(O)c1`, the half-maximal inhibitory concentration (IC50) in data set [1] is more than 10000 nM.
